Laboratory results published in PubChem BioAssay.

Assay: LAP4-GFP expression modulators in yeast, confirmation, cell-based, cherry picks, flow cytometry, mother/daughter gates (AID 2271);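 note: ratio of sample to DMSO plate mean so 100% equals DMSO level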
Details: S. cerevisiae LAP4-GFP strain, 3 h, measured here: daughter cell gate response, at 10 µM, stronger effect = higher value, 100 means same as DMSO control
In short: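 System – GFP-fusion yeast strain · Amount – 0.2 OD600 cells · Buffer or medium – SC growth medium · Dosing – single test-compound dose, 10 µM final · Schedule – 3 h treatment at 30 °C with rotation · Detection – GFP by flow cytometry · Read-out – per-gate (all, mother, daughter) GFP response vs DMSO · Benchmarks – positive rapamycin (400 ng/mL), negative DMSO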

Row | Structure (SMILES) | GFP response relative to DMSO [%]
1 | O=C(COC(=O)c1n[nH]c2ccccc12)c1cccc(Br)c1 | 101
2 | Cc1c(C(=O)Nc2ccccc2)cnn1-c1ccccc1 | 101
3 | Oc1c(CN2CCN(c3ccccc3)CC2)cc(Br)c2cccnc12 | 168
4 | NC(=O)c1ccccc1-c1nc(-c2ccccc2)no1 | 97.5
5 | CC(C(=O)O)n1nc(-c2ccccc2)c2ccccc21 (stereo not drawn) | 101
6 | COc1cc(/C=C2/N=C(c3ccccc3)OC2=O)c(F)cc1OCc1ccccc1 | 102
7 | COc1ccc(-c2nn(-c3ccccc3)cc2C(=O)NC(=S)NNC(=O)c2ccncc2)cc1 | 108
8 | CCOC(=O)Cc1csc(NC(=O)CCCCCN2C(=O)c3cccc4cccc(c34)C2=O)n1 | 87.8
9 | COC(=O)c1ccc(/C=C/C(=O)c2cccc(OC)c2)cc1 | 112
10 | Cc1[nH][nH]c(=O)c1C(c1ccc(N(C)C)c(Br)c1)c1c(C)[nH][nH]c1=O | 115
11 | Cc1ccc(CCN2CC(C(=O)NCCCN(C)Cc3ccccc3)CC2=O)cc1 (stereo not drawn) | 104
12 | COc1ccc(NC(=O)C2CCN(S(=O)(=O)c3ccc(OC)c(OC)c3)CC2)c(OC)c1 | 99.1
13 | CN1CCc2c(sc3c2C(=O)NC(c2ccc4c(c2)OCO4)N3)C1 (stereo not drawn) | 95
14 | Nc1cccnc1S(=O)(=O)c1ccccc1 | 94.1
15 | N#Cc1ccccc1Cn1cc(/C=C/[N+](=O)[O-])c2ccccc21 | 129
16 | CN(c1ccccc1)S(=O)(=O)c1ccc(C(=O)Nc2nnc(-c3ccc(F)cc3)o2)cc1 | 128
17 | Cc1ccc(C)c(N2CCN(C(=O)c3ccccc3Br)CC2)c1 | 101
18 | CCOC(=O)C(=CNNc1cccc(Cl)c1)C(=O)OCC | 125
